Assay results taken from article PMC6331719 (The EMBO Journal, 2018).

Key:
Caco‐2 cells [1] = test: Endosomal trafficking markers, Caco-2 cells; assay type: cell-based, human; conditions: for Protection from P31–43 effects on BECN1, hVps34, UVRAG, Rab5, Rab7: Caco-2, pre-incubation with potentiator
In short: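 Endosomal fractions isolated from treated and untreated Caco-2 cells. Rab5 and Rab7 immunoblotted, with EEA-1 as loading control. Densitometry reported as mean ± SD of triplicate independent experiments. Potentiator VX-770 used at 10 μM.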

[2] = test system: CFTR (Caco-2 and T84 cells); test: Iodide efflux by SPQ in intestinal epithelial cells; assay type: cell-based, human; conditions: 20 min pre-treatment with potentiator, n = 3
CFTR (Caco-2 cells) = test: CFTR stability, ubiquitination and plasma membrane level, Caco-2 cells; assay type: cell-based, human; conditions: Caco-2, pre-incubation with potentiator, 24 h
In short: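 Caco-2 cells homogenised and spun at 2,300 × g for 15 min, then 16,000 × g for 1 h at 4°C. The membrane pellet was solubilised in Tris–HCl pH 7.4/EDTA buffer with 1% Triton X-100 and spun at 60,000 × g for 1 h to give the plasma-membrane fraction. Fraction used for IP or immunoblot against CFTR, ubiquitin, CHIP and related markers. Potentiator VX-770 at 10 μM.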

CFTR (Caco‐2 cells) = test: Ussing chamber, CFTR-dependent Cl- secretion in Caco-2 cells; assay type: cell-based, human; conditions: for Protection against P31–43-mediated reduction of chloride current: pre-incubation up to 20 min, VX-770 10 μM, Vrx-532 20 μM
In short: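 Caco-2 or T84 monolayers grown on 0.4-μm Transwells to 800–1,200 Ω cm2, then mounted in Ussing chambers. Ringer both sides, 37°C, gassed with 95% O2/5% CO2. Cells pretreated 3 h with peptides (20 μg/ml) or PT gliadin (500 μg/ml), or given bath peptides (100 μM, 3–5 min) after 100 μM amiloride. VX-770 10 μM for 5 min. Forskolin 20 μM; peak CFTRinh172-sensitive Isc.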

[3] = test system: duodenal biopsies from CD patients; test: Duodenal biopsies from CD patients, CD3+CD25+ cells in lamina propria; assay type: cell-based, human; conditions: Vrx-532 20 μM, 3 h pre-incubation
[4] = test system: CFTR (small intestine, BALB/c mice); test: Ussing chamber, small intestine of BALB/c mice; assay type: in vivo, mouse; conditions: VX-770 i.p. 15 min prior to gliadin, 4 weeks
In short: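 BALB/c mice on a gluten-free diet for ≥3 generations were given oral gliadin (5 mg daily for 1 week, then thrice weekly for 3 weeks) ± VX-770; n = 10 per group. Small intestine tissue was mounted in Ussing chambers with identical Ringer on both sides, at 37°C, stirred and gassed with 95% O2/5% CO2.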

NOD‐DQ8 mice = test: Gliadin-challenged NOD-DQ8 mice; assay type: in vivo, mouse; conditions: gliadin 4 weeks, VX-770 i.p.
In short: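 NOD.[…] AB0null mice expressing HLA-DQ8 (congenic NOD background), 10 per group. Oral gliadin or vehicle for 4 weeks: 5 mg daily for 1 week, then 5 mg thrice weekly for 3 weeks. VX-770 given intraperitoneally 15 min before each gliadin challenge.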

[5] = test system: BALB/c mice small intestine; test: Small intestine cytokine protein levels; assay type: in vivo, mouse; conditions: VX-770 i.p. prior to gliadin
In short: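 BALB/c mice kept gluten-free for at least three generations, 10 weeks old, at least 10 per group. Oral gliadin or vehicle for 4 weeks (5 mg daily for 1 week, then thrice weekly for 3 weeks). Small-intestine homogenates assayed for IL-10 and TGF-β by ELISA, read in triplicate at 450 nm. Values normalised to Bradford protein.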

CFTR [6] = test: Proximity ligation assay CFTR / P31–43, Caco-2 cells; assay type: binding, human; conditions: short pre-incubation
In short: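 Caco-2 cells were pre-incubated up to 20 min with VX-770 (10 μM), then exposed to P31–43. Cells were fixed in 4% PFA for 15 min at room temperature and blocked with 0.1% Triton X-100/0.5% BSA. Primary antibodies were applied overnight at 4°C and Duolink probes (1:5) for 1 h at 37°C. Ligation, rolling-circle amplification, red detection and DAPI counterstain followed.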

CFTR [7] = test: Co-immunoprecipitation of CFTR with biotinylated peptide, Caco-2 cells; assay type: binding, human; conditions: short pre-incubation, Caco-2
wild‐type mouse CFTR = conditions: ref Cui & McCarty, 2015; Cui et al, 2016; Zeng et al, 2017; cited from earlier work
NOD mice = test: Gliadin-challenged NOD mice; assay type: in vivo, mouse; conditions: gliadin after diabetes onset, VX-770 i.p.
In short: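 Female NOD mice with diabetes (blood glucose > 250 mg/dl, monitored weekly) were used at 12–13 weeks. They were challenged orally with gliadin for 4 consecutive weeks. VX-770 was given intraperitoneally 15 min before each challenge. n = 10 mice per group.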

TG2 = TG2 activity and TG2-catalysed crosslinking in Caco-2 cells; assay type: cell-based, human; conditions: Caco-2, Ca2+ pulse, BAP incorporation
IL‐15 (Caco‐2 cells) [8] = test: IL-15 production; assay type: cell-based, human; conditions: Caco-2, VX-770 pre-treatment, P < 0.001
Caco‐2CFTR‐KO cells = test: IL-15 production and ERK1/2 phosphorylation, Caco-2 CFTR-KO cells; assay type: cell-based, human
TG2 and CFTR = test: Co-immunoprecipitation of TG2 and CFTR, Caco-2 cells; assay type: cell-based, human; conditions: Caco-2, pre-treatment
IL‐15 (Caco‐2 cells) [9] = test: IL-15 in lower compartment of bidimensional culture; assay type: cell-based, human; conditions: VX-770, P < 0.001 vs. peptide combination
[10] = test system: BALB/c mice small intestine; test: Small intestine transcript levels, BALB/c mice; assay type: in vivo, mouse; conditions: VX-770 i.p. prior to gliadin
Caco‐2 cells [11] = test: F-actin confocal staining, Caco-2 cells; assay type: cell-based, human; conditions: Caco-2, 24 h, VX-770
celiac PBMC [12] = test: Caco-2 / celiac PBMC bidimensional co-culture, cytokine release; assay type: cell-based, human; conditions: VX-770, P < 0.01
Caco‐2 cells [13] = test: Epithelial stress / innate immune markers by immunoblot, Caco-2 cells; assay type: cell-based, human
celiac PBMC [14] = test: Caco-2 CFTR-KO / celiac PBMC co-culture, cytokine release; assay type: cell-based, human; conditions: VX-770, P31–43 and P57–68 challenge
[15] = test system: BALB/c mice small intestine; test: Small intestine protein markers; assay type: in vivo, mouse; conditions: VX-770 i.p. prior to gliadin
BALB/c mice = test: Intestinal permeability; assay type: in vivo, mouse; conditions: VX-770 i.p. prior to gliadin, 4 weeks
In short: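 BALB/c mice kept ≥3 generations on a gluten-free diet were gavaged with gliadin (5 mg daily for 1 week, then thrice weekly for 3 weeks) ± intraperitoneal VX-770 15 min before; n = 10 per group. FITC-D4000 (600 mg/kg) was gavaged, and cardiac blood taken 1 h later. Plasma was diluted 1:1 in PBS and read at ex 485/em 528 nm against standards (50–0.312 μg/ml). Values are means ± SD of triplicate pooled samples.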

For `Cc1ccc(O)c(-c2cc(-c3ccccc3)n[nH]2)c1` [Vrx‐532], the “Protection from P31–43 effects on BECN1, hVps34, UVRAG, Rab5, Rab7” value (Caco‐2 cells [1]) was “counteracted”, the “Protection of iodide efflux against P31–43” value [2] was “protecting intestinal epithelial cells against P31–43‐mediated CFTR inhibition” and the “Prevention of P31–43 effects on CFTR stability / plasma membrane level” value (CFTR (Caco-2 cells)) was “prevented”. The “Protection against P31–43-mediated reduction of chloride current” value (CFTR (Caco‐2 cells)) was “prevented” and the “Abrogation of gliadin-peptide-induced CD3+CD25+ cell increase” value [3] was “highly effective in abrogating these effects of gliadin peptides”.

In the case of `CC(C)(C)c1cc(C(C)(C)C)c(NC(=O)c2c[nH]c3ccccc3c2=O)cc1O` [VX‐770], the “CFTR function and protein expression, gliadin-sensitive mice” value [4] is reported as “prevented the gliadin‐induced decrease in CFTR function (Fig 5A) and protein expression”, the “Protective effects in NOD-DQ8 mice” value (NOD‐DQ8 mice) is reported as “in NOD‐DQ8 mice as well” and the “IL-10 and TGF-β production” value [5] is reported as “improved IL‐10 and TGF‐β production”. For the same compound, the “IL-21 expression” value [5] was “inhibited the gliadin‐induced expression of IL‐21”, the “IL-15, IL-17A and IFN-γ mRNA and protein” value ([5]; P < 0.001) was “prevented the gliadin‐induced upregulation of IL‐15, IL‐17A, and IFN‐γ mRNA” and the “Effect of VX-770 on P31–43 interaction with CFTR (proximity ligation assay)” value (CFTR [6]) was “abolished the interaction of P31–43 with CFTR”. For the same compound, the “Effect of VX-770 on P31–43 interaction with CFTR (co-immunoprecipitation)” value (CFTR [7]) was “abolished the interaction of P31–43 with CFTR”, the “Potentiation of wild-type mouse CFTR channel function” value (wild‐type mouse CFTR) was “potentiate the ion channel function of wild‐type mouse CFTR” and the “Protective effects in NOD mice” value (NOD mice) was “protective effects of VX‐770 were confirmed in NOD mice”. The “Effect on TG2-mediated transamidation reactions itself” value (TG2) was “no impact on TG2‐mediated transamidation reactions”, the “P31–43-mediated increase in CD71 cell surface expression” value (Caco‐2 cells [1]; Caco-2) was “blocked the P31–43‐mediated increase in the cell surface expression of transferrin receptor” and the “Protection from P31–43 effects on BECN1, hVps34, UVRAG, Rab5, Rab7” value (Caco‐2 cells [1]) was “counteracted”. The “P31–43-induced CD71–SIgA interaction” value (Caco‐2 cells [1]; Caco-2 pre-incubated with SIgA 1 h at 4°C) was “abrogated the ability of P31–43 to increase the interaction of CD71 with SIgA”, the “P31–43-induced IL-15 production” value (IL‐15 (Caco‐2 cells) [8]) was “prevented the P31–43‐induced production of IL‐15” and the “Protection of iodide efflux against P31–43” value [2] was “protecting intestinal epithelial cells against P31–43‐mediated CFTR inhibition”. For the same compound, the “IL-15 expression and ERK1/2 phosphorylation in CFTR-KO cells” value (Caco‐2CFTR‐KO cells) was “failed to modulate both IL‐15 expression and ERK1/2 phosphorylation in Caco‐2CFTR‐KO cells”, the “Prevention of P31–43 effects on CFTR stability / plasma membrane level” value (CFTR (Caco-2 cells)) was “prevented” and the “Effect of VX-770 on chloride current when added after P31–43” value (CFTR (Caco‐2 cells); P31–43 100 μM then VX-770 10 μM then Fsk) was “poorly active”. For the same compound, the “Protection against P31–43-mediated reduction of chloride current” value (CFTR (Caco‐2 cells)) was “prevented”, the “Prevention of P31–43-induced TG2–CFTR interaction” value (TG2 and CFTR) was “abolished the P31–43‐induced interaction of TG2 and CFTR” and the “Prevention of IL-15 accumulation” value (IL‐15 (Caco‐2 cells) [9]) was “prevented by VX‐770”. The “Rorc and Tbet” value [10] was “downregulated upon VX‐770 treatment”, the “Formation of F-actin stress fibers induced by P31–43” value (Caco‐2 cells [11]) was “negated the capacity of P31–43 to induce the formation of F‐actin stress fibers” and the “IL-10 levels” value (celiac PBMC [12]) was “increased IL‐10 levels”. For the same compound, the “Prevention of IFN-γ production” value (celiac PBMC [12]) was “prevented the production of IFN‐γ by PT gliadin or peptide combination”, the “Prevention of P31–43-induced NF-κB p65 translocation, NLRP3 expression, caspase-1 cleavage” value (Caco‐2 cells [13]; Caco-2, VX-770) was “prevented additional pro‐inflammatory P31–43 effects” and the “Protection from P31–43-induced epithelial stress (PPARγ, phERK1/2, HSP70)” value (Caco‐2 cells [13]; Caco-2, pre-incubation with VX-770) was “protected Caco‐2 cells from signs of P31–43‐induced epithelial stress”. The “Prevention of IFN-γ production with Caco-2 CFTR-KO” value (celiac PBMC [14]) was “failed to prevent the production of IFN‐γ by celiac PBMC”, the “NKG2D upregulation on intraepithelial lymphocytes” value [15] was “counteracted” and the “NLRP3 expression” value [15] was “counteracted gliadin‐induced NLRP3 expression”. For the same compound, the “TG2 protein levels” value [15] was “opposed the ability of gliadin to increase TG2 protein levels”, the “NHERF-1 depletion” value ([15]; 4 weeks) was “abrogated the depletion of NHERF‐1” and the “Intestinal permeability” value (BALB/c mice) was “prevented the gliadin‐induced increase in intestinal permeability”.
